Measurements: ChEMBL document CHEMBL1147738, “Potent and selective mitogen-activated protein kinase kinase (MEK) 1,2 inhibitors. 1. 4-(4-bromo-2-fluorophenylamino)-1- methylpyridin-2(1H)-ones” (J Med Chem, 2006)
≈ marks a conversion by molar mass, not a printed value. Values belong to the compound of their own block, whether it stands above or below them.

What was measured:
Malme-3M [1] = assay: Inhibition of basal ERK phosphorylation in Malme-3M cells; format: functional, Homo sapiens
Malme-3M [2] = assay: Inhibition of cellular viability of Malme-3M cells; format: functional, Homo sapiens
[3] = target: Mitogen-activated protein kinase 11 (Homo sapiens) (UniProt Q15759); assay: Inhibition of SAPK2b/p38--beta-2 at 10 uM
Mitogen-activated protein kinase 11 (Homo sapiens), sequence (Q15759 whole entry): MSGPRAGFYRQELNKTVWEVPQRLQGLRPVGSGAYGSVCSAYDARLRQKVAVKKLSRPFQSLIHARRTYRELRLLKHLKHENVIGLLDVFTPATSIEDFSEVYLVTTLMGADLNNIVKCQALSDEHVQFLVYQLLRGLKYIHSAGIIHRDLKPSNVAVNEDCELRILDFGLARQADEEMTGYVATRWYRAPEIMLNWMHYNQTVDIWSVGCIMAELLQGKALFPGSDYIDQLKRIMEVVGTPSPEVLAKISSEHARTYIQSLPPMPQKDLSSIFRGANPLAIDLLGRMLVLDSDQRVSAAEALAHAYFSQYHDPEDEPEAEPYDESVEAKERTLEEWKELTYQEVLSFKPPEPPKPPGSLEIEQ
Summary of the method: (§1)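 Kinase panel run at Upstate (Dundee). Each compound was tested at 10 µM against each enzyme and reported as % inhibition.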

[4] = target: Tyrosine-protein kinase Lck (Homo sapiens) (UniProt P06239); assay: Inhibition of LCK at 10 uM; summary of the method: as §1
Tyrosine-protein kinase Lck (Homo sapiens), sequence (P06239 2-509 limits assumed): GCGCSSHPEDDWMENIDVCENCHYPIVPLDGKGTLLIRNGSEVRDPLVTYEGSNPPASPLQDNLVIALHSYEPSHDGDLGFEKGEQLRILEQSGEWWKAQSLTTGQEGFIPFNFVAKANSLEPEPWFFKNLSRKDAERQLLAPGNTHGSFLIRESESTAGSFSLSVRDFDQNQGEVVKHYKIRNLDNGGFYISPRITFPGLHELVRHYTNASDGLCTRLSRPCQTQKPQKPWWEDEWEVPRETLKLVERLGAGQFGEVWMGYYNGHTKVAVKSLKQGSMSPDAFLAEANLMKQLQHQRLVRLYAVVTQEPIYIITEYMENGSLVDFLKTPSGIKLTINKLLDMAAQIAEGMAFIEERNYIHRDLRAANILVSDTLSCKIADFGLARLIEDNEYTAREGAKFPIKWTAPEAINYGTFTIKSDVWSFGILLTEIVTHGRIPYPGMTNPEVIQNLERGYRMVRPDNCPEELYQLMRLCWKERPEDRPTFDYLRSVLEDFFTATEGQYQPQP

[5] = target: Rho-associated protein kinase 2 (Homo sapiens) (UniProt O75116); assay: Inhibition of ROCK 2 at 10 uM; summary of the method: as §1
Rho-associated protein kinase 2 (Homo sapiens), sequence (O75116 whole entry, looked up): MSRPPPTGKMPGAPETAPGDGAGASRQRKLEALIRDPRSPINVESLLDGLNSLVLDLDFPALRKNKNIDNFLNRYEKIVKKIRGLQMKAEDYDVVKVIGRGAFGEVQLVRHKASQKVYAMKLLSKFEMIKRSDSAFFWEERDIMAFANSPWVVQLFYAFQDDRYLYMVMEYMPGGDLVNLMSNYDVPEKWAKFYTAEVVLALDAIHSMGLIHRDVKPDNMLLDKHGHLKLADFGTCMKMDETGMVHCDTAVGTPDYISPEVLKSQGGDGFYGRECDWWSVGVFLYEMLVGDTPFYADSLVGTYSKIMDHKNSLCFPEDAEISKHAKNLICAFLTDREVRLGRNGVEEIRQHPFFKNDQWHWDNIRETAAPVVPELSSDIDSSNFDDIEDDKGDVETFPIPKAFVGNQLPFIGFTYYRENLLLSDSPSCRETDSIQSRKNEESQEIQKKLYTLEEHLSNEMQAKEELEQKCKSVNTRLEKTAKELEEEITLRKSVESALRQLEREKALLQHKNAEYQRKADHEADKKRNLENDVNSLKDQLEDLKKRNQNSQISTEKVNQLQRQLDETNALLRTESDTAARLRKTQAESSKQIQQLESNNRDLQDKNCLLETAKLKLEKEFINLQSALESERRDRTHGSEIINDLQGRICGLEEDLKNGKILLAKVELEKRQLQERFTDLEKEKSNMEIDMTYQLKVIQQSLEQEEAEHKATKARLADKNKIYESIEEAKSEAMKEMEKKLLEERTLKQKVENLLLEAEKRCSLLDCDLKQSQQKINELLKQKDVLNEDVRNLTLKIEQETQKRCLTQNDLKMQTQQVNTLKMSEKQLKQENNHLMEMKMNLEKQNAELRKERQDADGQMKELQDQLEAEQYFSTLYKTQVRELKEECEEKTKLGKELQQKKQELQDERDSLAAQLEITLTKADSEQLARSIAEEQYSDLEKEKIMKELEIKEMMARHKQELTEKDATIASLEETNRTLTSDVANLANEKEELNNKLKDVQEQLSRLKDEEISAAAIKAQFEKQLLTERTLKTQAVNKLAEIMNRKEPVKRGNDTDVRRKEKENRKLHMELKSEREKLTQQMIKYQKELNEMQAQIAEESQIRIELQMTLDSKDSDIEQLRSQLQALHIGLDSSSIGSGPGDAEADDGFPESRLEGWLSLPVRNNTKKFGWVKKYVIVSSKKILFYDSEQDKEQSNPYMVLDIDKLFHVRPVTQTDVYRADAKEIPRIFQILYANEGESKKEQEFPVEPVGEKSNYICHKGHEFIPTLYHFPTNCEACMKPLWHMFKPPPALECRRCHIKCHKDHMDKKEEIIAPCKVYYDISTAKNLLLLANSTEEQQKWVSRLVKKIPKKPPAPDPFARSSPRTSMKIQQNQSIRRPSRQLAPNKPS

[6] = target: Ribosomal protein S6 kinase (P70S6K) (Homo sapiens) (UniProt Q9UBS0+P23443); assay: Inhibition of p70 S6K at 10 uM; format: protein-complex assay; summary of the method: as §1
[7] = Half life in rat at 1 mg/kg, iv; format: ADME, organism-based; set-up: dose 1 mg/kg, route intravenous; details: Sprague-Dawley, in vivo
Summary of the method: (§2)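 Male Sprague Dawley rats (6-10 weeks), fed ad lib, dosed IV at 1 mg/kg (1 mg/mL in 10% DMSO/90% normal saline, 1 mL/kg). Tail-vein EDTA blood sampled 1, 5, 15, 30 min and 1, 2, 4, 8, 12, 24 h. Plasma analysed by LC/MS/MS after methanol protein precipitation, range 9 ng/mL to 20 µg/mL. Parameters derived by non-compartmental analysis.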

[8] = target: Protein kinase C alpha type (Homo sapiens) (UniProt P17252); assay: Inhibition of PKCa at 10 uM; summary of the method: as §1
[9] = target: MAP kinase-activated protein kinase 2 (Homo sapiens) (UniProt P49137); assay: Inhibition of MAPKAP-K2 at 10 uM; summary of the method: as §1
MAP kinase-activated protein kinase 2 (Homo sapiens), sequence (P49137 whole entry, looked up): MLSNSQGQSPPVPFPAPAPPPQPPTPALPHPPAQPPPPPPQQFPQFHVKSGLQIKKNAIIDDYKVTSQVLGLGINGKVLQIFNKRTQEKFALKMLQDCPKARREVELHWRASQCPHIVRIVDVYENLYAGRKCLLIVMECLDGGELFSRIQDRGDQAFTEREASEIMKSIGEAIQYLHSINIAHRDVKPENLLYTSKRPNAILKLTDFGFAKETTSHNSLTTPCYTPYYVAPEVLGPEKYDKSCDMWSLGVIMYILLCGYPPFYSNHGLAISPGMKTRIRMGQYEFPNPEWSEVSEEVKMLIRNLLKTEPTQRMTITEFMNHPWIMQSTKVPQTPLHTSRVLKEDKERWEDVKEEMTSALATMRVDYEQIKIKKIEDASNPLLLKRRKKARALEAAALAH

[10] = target: Glycogen synthase kinase-3 beta (Homo sapiens) (UniProt P49841); assay: Inhibition of GSK3b at 10 uM; summary of the method: as §1
[11] = Clearance in rat; format: ADME, organism-based; details: Sprague-Dawley, in vivo
Summary of the method: (§3)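 Male Sprague Dawley rats (6-10 weeks) received IV 1 mg/kg (10% DMSO/90% saline) and PO 10 mg/kg (1% CMC/0.5% Tween 80). Serial tail-vein plasma was taken up to 24 h (IV) or 72 h (PO) and analysed by LC/MS/MS (9 ng/mL to 20 µg/mL). Parameters were calculated non-compartmentally.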

[12] = target: Mitogen-activated protein kinase 14 (Homo sapiens) (UniProt Q16539); assay: Inhibition of SAPK2a/p38 at 10 uM; summary of the method: as §1
[13] = Half life in rat at 10 mg/kg, po; format: ADME, organism-based; set-up: dose 10 mg/kg, route oral; details: Sprague-Dawley, in vivo
Summary of the method: (§4)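 Male Sprague Dawley rats (6-10 weeks) were given 10 mg/kg by oral gavage (2 mg/mL in 1% CMC/0.5% Tween 80, 5 mL/kg). Tail-vein EDTA blood was drawn at 15 and 30 min and 1, 2, 4, 8, 12, 24, 48, 72 h. Plasma was quantified by LC/MS/MS after methanol precipitation. Parameters came from non-compartmental analysis.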

[14] = target: AMP-activated protein kinase, AMPK (Homo sapiens) (UniProt P54646+O43741+P54619+Q9UGJ0+Q9Y478+Q13131+Q9UGI9); assay: Inhibition of AMPK at 10 uM; format: protein-complex assay; summary of the method: as §1
[15] = Clearance in presence of human hepatocytes; format: ADME, cell-based, Liver, Hepatocyte
Summary of the method: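 Human hepatocytes (fresh or cryopreserved) diluted to 2 x 10⁶ viable cells/mL in supplemented Krebs-Henseleit buffer pH 7.3, mixed 1:1 with 2 µM compound working solution. Incubated at 37 °C, 5% CO₂, duplicates, one plate per timepoint. Quenched with labetalol internal standard and centrifuged; compound remaining measured by LC-MS/MS (ESI+, MRM).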

[16] = target: Mitogen-activated protein kinase 1 (Homo sapiens) (UniProt P28482); assay: Inhibition of MAPK2/ERK2 at 10 uM; summary of the method: as §1
Mitogen-activated protein kinase 1 (Homo sapiens), sequence (P28482 whole entry): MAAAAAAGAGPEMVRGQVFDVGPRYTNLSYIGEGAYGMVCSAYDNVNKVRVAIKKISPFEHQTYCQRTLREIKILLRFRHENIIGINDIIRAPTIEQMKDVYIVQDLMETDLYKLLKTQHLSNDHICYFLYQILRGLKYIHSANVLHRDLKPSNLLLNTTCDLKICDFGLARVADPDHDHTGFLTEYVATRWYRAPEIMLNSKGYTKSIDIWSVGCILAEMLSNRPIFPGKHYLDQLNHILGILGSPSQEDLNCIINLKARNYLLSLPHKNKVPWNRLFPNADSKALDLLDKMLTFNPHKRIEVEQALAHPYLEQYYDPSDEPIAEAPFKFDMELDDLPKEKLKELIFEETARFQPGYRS

[17] = target: RAC-alpha serine/threonine-protein kinase (Homo sapiens) (UniProt P31749); assay: Inhibition of PKBa at 10 uM; summary of the method: as §1
RAC-alpha serine/threonine-protein kinase (Homo sapiens), sequence (P31749 whole entry): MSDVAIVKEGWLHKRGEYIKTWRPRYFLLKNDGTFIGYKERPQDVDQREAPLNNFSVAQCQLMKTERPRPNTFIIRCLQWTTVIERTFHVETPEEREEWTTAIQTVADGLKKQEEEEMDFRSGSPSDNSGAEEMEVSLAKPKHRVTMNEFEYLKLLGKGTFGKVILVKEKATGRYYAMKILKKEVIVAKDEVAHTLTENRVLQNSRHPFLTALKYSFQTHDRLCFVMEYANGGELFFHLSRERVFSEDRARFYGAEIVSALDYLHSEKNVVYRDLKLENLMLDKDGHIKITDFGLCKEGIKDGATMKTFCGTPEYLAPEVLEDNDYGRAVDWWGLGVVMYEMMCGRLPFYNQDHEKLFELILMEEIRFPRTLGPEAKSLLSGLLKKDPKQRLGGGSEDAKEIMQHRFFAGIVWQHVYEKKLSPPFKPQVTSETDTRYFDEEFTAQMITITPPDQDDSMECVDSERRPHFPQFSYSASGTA

[18] = target: cAMP-dependent protein kinase (PKA) (Homo sapiens) (UniProt P22694+P17612+P22612); assay: Inhibition of PKA at 10 uM; format: protein assay; summary of the method: as §1
[19] = target: Casein kinase II (Homo sapiens) (UniProt P67870+P68400+P19784); assay: Inhibition of CK2 at 10 uM; format: protein-complex assay; summary of the method: as §1
[20] = target: T1, Lymphokine-activated killer T-cell-originated protein kinase (Homo sapiens) (UniProt Q96KB5); assay: Inhibition of PBK at 10 uM; summary of the method: as §1
T1 sequence (whole entry): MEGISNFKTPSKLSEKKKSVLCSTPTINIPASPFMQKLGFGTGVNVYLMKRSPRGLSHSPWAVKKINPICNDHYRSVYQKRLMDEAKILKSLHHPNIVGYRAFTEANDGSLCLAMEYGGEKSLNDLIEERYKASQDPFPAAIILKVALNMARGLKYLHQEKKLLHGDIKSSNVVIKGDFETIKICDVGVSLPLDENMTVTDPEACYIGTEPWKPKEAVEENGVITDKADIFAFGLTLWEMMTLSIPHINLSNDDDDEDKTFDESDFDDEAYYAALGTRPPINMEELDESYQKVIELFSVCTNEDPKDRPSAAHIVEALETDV

[21] = target: T2, MAP kinase-activated protein kinase 5 (Homo sapiens) (UniProt Q8IW41); assay: Inhibition of PRAK at 10 uM; summary of the method: as §1
T2 sequence (whole entry): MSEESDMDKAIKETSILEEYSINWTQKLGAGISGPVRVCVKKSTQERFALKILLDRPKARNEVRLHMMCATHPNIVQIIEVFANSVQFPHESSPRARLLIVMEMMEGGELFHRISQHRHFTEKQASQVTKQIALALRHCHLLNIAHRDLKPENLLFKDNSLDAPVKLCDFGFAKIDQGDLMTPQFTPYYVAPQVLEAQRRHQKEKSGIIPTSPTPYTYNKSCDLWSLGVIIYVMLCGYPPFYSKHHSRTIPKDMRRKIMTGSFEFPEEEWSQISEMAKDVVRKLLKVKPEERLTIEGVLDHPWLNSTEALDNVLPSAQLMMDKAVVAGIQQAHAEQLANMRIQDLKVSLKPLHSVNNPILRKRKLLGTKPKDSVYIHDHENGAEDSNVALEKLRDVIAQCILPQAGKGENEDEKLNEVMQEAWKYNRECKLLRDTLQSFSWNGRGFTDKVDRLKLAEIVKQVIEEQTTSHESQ

[22] = Oral bioavailability in rat; format: ADME, organism-based; details: Sprague-Dawley, in vivo; summary of the method: as §3
[23] = target: Ribosomal protein S6 kinase alpha-5 (Homo sapiens) (UniProt O75582); assay: Inhibition of MSK1 at 10 uM; summary of the method: as §1
Ribosomal protein S6 kinase alpha-5 (Homo sapiens), sequence (O75582 whole entry, looked up): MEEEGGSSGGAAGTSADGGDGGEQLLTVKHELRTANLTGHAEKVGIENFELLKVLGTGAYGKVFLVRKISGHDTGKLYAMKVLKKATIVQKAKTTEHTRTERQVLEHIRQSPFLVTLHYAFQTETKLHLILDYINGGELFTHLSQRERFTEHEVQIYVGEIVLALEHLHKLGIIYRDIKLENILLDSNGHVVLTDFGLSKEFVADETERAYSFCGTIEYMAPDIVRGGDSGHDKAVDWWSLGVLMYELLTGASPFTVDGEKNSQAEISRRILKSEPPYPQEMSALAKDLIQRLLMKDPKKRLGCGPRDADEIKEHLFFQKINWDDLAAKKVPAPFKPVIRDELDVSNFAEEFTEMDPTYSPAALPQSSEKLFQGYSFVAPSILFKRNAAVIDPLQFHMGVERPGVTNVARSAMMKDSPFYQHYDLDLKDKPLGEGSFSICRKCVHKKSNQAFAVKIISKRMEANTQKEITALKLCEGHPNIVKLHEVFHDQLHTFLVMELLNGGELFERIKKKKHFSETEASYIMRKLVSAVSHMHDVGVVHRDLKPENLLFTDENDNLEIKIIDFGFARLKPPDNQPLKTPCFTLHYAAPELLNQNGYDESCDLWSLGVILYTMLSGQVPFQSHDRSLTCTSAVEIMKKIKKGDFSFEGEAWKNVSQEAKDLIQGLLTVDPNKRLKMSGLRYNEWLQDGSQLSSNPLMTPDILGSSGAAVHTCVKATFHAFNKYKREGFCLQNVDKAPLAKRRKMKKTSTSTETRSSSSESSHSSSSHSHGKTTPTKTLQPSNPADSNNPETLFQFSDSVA

[24] = target: Ribosomal protein S6 kinase alpha-1 (Homo sapiens) (UniProt Q15418); assay: Inhibition of MAPKAP-K1a at 10 uM; summary of the method: as §1
Rattus norvegicus [25] = assay: AUC in rat at 1 mg/kg, iv; format: ADME, organism-based, Sprague-Dawley, Plasma; set-up: dose 1 mg/kg, route intravenous; details: in vivo; summary of the method: as §2
[26] = target: Dual specificity tyrosine-phosphorylation-regulated kinase 1A (Homo sapiens) (UniProt Q13627); assay: Inhibition of DYRK1a at 10 uM; summary of the method: as §1
[27] = target: Mitogen-activated protein kinase 8 (Homo sapiens) (UniProt P45983); assay: Inhibition of JNK/SAPK1c at 10 uM; summary of the method: as §1
Mitogen-activated protein kinase 8 (Homo sapiens), sequence (P45983 whole entry): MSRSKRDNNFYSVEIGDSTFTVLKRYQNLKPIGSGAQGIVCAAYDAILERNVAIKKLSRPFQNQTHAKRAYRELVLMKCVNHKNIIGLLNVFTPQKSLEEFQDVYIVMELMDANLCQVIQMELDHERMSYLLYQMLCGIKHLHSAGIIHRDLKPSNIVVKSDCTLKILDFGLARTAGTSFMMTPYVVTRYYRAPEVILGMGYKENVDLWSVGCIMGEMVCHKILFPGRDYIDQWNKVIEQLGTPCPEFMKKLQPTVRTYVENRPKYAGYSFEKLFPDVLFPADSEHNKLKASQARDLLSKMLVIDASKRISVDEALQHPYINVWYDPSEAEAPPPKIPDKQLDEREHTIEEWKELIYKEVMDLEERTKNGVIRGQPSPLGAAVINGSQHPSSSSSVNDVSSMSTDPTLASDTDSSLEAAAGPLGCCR

Rattus norvegicus [28] = assay: AUC in rat at 10 mg/kg, po; format: ADME, organism-based, Sprague-Dawley, Plasma; set-up: dose 10 mg/kg, route oral; details: in vivo; summary of the method: as §4
[29] = target: T3, Serine/threonine-protein kinase Chk1 (Homo sapiens) (UniProt O14757); assay: Inhibition of CHK1 at 10 uM; summary of the method: as §1
T3 sequence (whole entry): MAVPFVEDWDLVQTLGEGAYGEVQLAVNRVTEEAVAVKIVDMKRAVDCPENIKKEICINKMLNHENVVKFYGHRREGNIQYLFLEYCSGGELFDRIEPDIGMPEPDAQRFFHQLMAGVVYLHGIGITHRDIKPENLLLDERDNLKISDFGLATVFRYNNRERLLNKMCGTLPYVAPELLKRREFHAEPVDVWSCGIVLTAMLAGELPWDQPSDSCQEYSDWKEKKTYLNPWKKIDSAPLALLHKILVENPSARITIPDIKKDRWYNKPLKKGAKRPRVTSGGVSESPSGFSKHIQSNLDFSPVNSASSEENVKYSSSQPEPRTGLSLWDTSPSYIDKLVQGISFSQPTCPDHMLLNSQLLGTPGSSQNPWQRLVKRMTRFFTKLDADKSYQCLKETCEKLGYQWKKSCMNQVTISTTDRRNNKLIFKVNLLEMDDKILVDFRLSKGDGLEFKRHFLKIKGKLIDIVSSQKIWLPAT

[30] = Volume of distribution in rat; format: ADME, organism-based; details: Sprague-Dawley, in vivo, read-out: Vdss; summary of the method: as §3
[31] = target: Cyclin-dependent kinase 2/cyclin A (Homo sapiens) (UniProt P24941+P20248+P78396); assay: Inhibition of CDK2/cyclin A at 10 uM; format: protein-complex assay; summary of the method: as §1
[32] = Aqueous solubility at pH 6.5; format: physicochemical
Summary of the method: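 Thermodynamic shake-flask method: crystalline solid (0.5 mg, crystallinity confirmed by polarizing microscopy) in 0.5 mL 10 mM potassium phosphate, pH 6.5, swirled 24 h at room temperature. Filtered aliquots were quantified by HPLC-PDA against a calibration curve.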

HT-29 [33] = assay: Inhibition of ERK phosphorylation in HT29 tumor bearing NCr-nu/nu mice after 4 hrs at 10 mg/kg, po; format: functional; details: Mus musculus, HT-29, 4 h
HT-29 [34] = assay: Inhibition of ERK phosphorylation in HT29 tumor bearing Ncr-nu/nu mice after 12 hrs at 10 mg/kg, po; format: functional; details: Mus musculus, HT-29, 12 h

Structure (SMILES): COc1ncc(C(=O)NOCCO)c(Nc2ccc(Br)cc2F)c1Cl
- Activity (Malme-3M [1]): >10000 nM
- Activity (Malme-3M [2]): >5000 nM

Structure (SMILES): CNC(=O)c1cn(C)c(=O)c(F)c1Nc1ccc(Br)cc1F
- Activity (Malme-3M [1]): 68 nM
- Activity (Malme-3M [2]): 405 nM

Structure (SMILES): Cn1cc(C(=O)NO)c(Nc2ccc(Br)cc2F)c(F)c1=O
- Activity (Malme-3M [1]): 18 nM
- Activity (Malme-3M [2]): 860 nM

- inhibition [3]: 9%
- inhibition [4]: 19%
- inhibition [5]: 4%
- inhibition [6]: 13%
- half-life [7]: 360 min
- inhibition [8]: 6%
- inhibition [9]: 15%
- inhibition [10]: 21%
- clearance [11]: 0.7 mL/min/kg
- inhibition [12]: 10%
- half-life [13]: 720 min
- inhibition [14]: 8%
- CLhep predicted [15]: 2 mL/min/kg
- inhibition [16]: 7%
- inhibition [17]: 6%
- inhibition [18]: 14%
- inhibition [19]: 4%
- inhibition [21]: 18%
- bioavailability [22]: 58%
- inhibition [23]: 7%
- inhibition [24]: 6%
- AUC (Rattus norvegicus [25]): 24.1 µg·h/mL
- inhibition [26]: 12%
- inhibition [27]: 15%
- AUC (Rattus norvegicus [28]): 138 µg·h/mL
- inhibition [29]: 13%
- Vd [30]: 0.4 L/kg
- inhibition [31]: 25%
Structure (SMILES): CCONC(=O)c1cn(C)c(=O)c(F)c1Nc1ccc(Br)cc1F
- inhibition [20]: -1%

- half-life [7]: 108 min
- clearance [11]: 5.7 mL/min/kg
- half-life [13]: 660 min
- CLhep predicted [15]: 9 mL/min/kg
- bioavailability [22]: 100%
- AUC (Rattus norvegicus [25]): 2.5 µg·h/mL
- solubility [32]: 26 µg/mL (≈ 72.6 µM)
- AUC (Rattus norvegicus [28]): 23 µg·h/mL
- Vd [30]: 0.8 L/kg
Structure (SMILES): Cn1cc(C(N)=O)c(Nc2ccc(Br)cc2F)c(F)c1=O
- Activity (Malme-3M [1]): 7.1 nM
- Activity (Malme-3M [2]): 48 nM
- inhibition in vivo at 10 mg/kg (HT-29 [33]): > 80%
- inhibition in vivo at 10 mg/kg (HT-29 [34]): 50%

Structure (SMILES): Cn1cc(C(=O)NOCCO)c(Nc2ccc(Br)cc2F)c(Cl)c1=O
- Activity (Malme-3M [1]): 26 nM
- Activity (Malme-3M [2]): 175 nM

Structure (SMILES): CONC(=O)c1cn(C)c(=O)c(F)c1Nc1ccc(Br)cc1F
- Activity (Malme-3M [1]): 22 nM
- Activity (Malme-3M [2]): 145 nM

Structure (SMILES): O=C(NOCCO)c1cnc(Cl)c(Cl)c1Nc1ccc(Br)cc1F
- Activity (Malme-3M [1]): >10000 nM
- Activity (Malme-3M [2]): >5000 nM
